The text below walks through data of ChEMBL document CHEMBL3997828, “Investigation of orexin-2 selective receptor antagonists: Structural modifications resulting in dual orexin receptor antagonists” (Bioorg Med Chem Lett, 2017).

For orientation: IC50 means the concentration at which inhibition is half-maximal. For orientation: Ki means the dissociation constant of the complex between target and ligand, obtained from inhibition or displacement.

The species entered for test [1] is Homo sapiens. As to the kind of experiment: Selectivity ratio of Ki for human OX1R expressed in CHOK1 cell membranes to Ki for human OX2R expressed in CHOK1 cell membranes. Format: cell-based. An outline of the steps: (§1)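 Radioligand competition binding used membranes from CHO-K1 cells overexpressing human OX1R or OX2R. […] The selectivity ratio is OX1R Ki divided by OX2R Ki.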

For test [2], the target named is T1, Orexin/Hypocretin receptor type 1 (Homo sapiens, UniProt O43613).
T1 sequence (O43613 whole entry): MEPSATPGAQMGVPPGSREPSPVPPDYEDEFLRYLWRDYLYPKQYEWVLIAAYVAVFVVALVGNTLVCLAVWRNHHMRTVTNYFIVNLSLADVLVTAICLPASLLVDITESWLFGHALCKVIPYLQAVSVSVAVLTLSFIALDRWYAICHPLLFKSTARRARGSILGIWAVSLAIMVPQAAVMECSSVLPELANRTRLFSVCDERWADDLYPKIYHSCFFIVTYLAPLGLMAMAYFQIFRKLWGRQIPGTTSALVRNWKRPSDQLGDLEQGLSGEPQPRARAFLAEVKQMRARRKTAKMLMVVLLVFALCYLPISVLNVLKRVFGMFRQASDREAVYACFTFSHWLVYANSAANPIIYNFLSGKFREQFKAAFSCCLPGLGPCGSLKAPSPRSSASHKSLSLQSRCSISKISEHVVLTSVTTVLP
As to the kind of experiment: Antagonist activity at human OX1R expressed in CHOK1 cells assessed as reduction in orexin A-induced calcium flux preincubated followed by orexin A addition by FLIPR assays. It counts as functional, cell-based.

For test [3], the species on record is Homo sapiens. Nature of the test: Selectivity ratio of IC50 for human OX1R expressed in CHOK1 cells to IC50 for human OX2R expressed in CHOK1 cells by FLIPR assay. Format: cell-based.
Test [4] has as its target T2, Orexin receptor type 2 (Homo sapiens, UniProt O43614).
T2 sequence (O43614 whole entry): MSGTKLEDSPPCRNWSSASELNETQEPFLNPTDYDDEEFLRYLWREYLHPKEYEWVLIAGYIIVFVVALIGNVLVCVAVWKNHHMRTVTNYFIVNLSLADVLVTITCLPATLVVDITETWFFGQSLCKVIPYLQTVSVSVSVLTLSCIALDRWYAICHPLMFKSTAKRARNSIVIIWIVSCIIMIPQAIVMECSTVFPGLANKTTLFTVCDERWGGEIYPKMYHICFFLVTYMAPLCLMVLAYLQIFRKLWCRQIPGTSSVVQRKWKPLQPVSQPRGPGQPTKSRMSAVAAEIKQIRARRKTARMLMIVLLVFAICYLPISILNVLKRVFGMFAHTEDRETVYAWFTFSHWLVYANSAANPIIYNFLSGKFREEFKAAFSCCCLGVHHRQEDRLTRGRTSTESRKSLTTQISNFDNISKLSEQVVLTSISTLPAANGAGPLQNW
As to the kind of experiment: Displacement of [3H](S)-N-(2-(1H-pyrrol-1-yl)phenyl)-1-(2-(1-methyl-1H-benzo[d]imidazol-2-ylthio)acetyl)pyrrolidine-2-carboxamide from human OX2R expressed in CHOK1 cell membranes. An outline of the steps: as §1
For orientation: Loss of bound radioactivity is the signal in a displacement assay; it reports binding, not function.

For test [5], the target named is T1, Orexin/Hypocretin receptor type 1. As to the kind of experiment: Displacement of [3H](S)-N-(biphenyl-2-yl)-1-(2-(1-methyl-1H-benzo[d]imidazol-2-ylthio)acetyl)pyrrolidine-2-carboxamide from human OX1R expressed in CHOK1 cell membranes. An outline of the steps: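 Radioligand competition binding used membranes from CHO-K1 cells overexpressing human OX1R or OX2R. The selectivity ratio is OX1R Ki divided by OX2R Ki.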

The target in test [6] is T2, Orexin receptor type 2. As to the kind of experiment: Antagonist activity at human OX2R expressed in CHOK1 cells assessed as reduction in orexin A-induced calcium flux preincubated followed by orexin A addition by FLIPR assays. Format: functional, cell-based. (Calcium assays in cells follow changes in intracellular calcium, usually with a dye or a luminescent sensor.)

Regarding `Cc1c(C#N)ccnc1O[C@@H]1CC[C@@H](C)N(C(=O)c2ccccc2-n2ncnn2)C1`, the Ratio Ki in the test filed under Homo sapiens [1] was found to be 358. The IC50 in test [2] was found to be 4590 nM. The Ratio IC50 in the test filed under Homo sapiens [3] is 596.

Consider `C[C@@H]1CC[C@@H](Nc2cc(C#N)ccn2)CN1C(=O)c1ccccc1-n1nccn1`, for which the Ki was found to be 0.9 nM on Orexin receptor type 2 [4] and 287 nM in test [5]. Besides, the Ratio Ki in the test filed under Homo sapiens [1] came out at 319. Also, the IC50 in test [2] came out at 1740 nM. Moreover, the Ratio IC50 in the test listed under Homo sapiens [3] amounted to 60.

Regarding `C[C@@H]1CC[C@@H](Oc2nccc3c2C(=O)OC3(C)C)CN1C(=O)c1ccccc1-n1nccn1`, the values for the Ki (on Orexin receptor type 2 [4]; in test [5]) were 2.2 nM and 834 nM, respectively. The Ratio Ki in the test filed under Homo sapiens [1] worked out at 379. Further, the Ratio IC50 in the test listed under Homo sapiens [3] turned out to be 414.

`Cc1c(C#N)ccnc1O[C@@H]1CC[C@@H](C)N(C(=O)c2ccccc2C2CC2)C1`: the Ratio Ki in the test listed under Homo sapiens [1] amounted to 741. Moreover, in test [2], the IC50 stood at 1740 nM. Besides, in the test listed under Homo sapiens [3], the Ratio IC50 is 193.

For the compound `COC(=O)c1c(C#N)ccnc1O[C@@H]1CC[C@@H](C)N(C(=O)c2ccccc2-n2nccn2)C1`, on Orexin receptor type 2 [4], the affinity, expressed as Ki, was 0.5 nM. In addition, in the test listed under Homo sapiens [1], the Ratio Ki is 112. Besides, the Ratio IC50 in the test filed under Homo sapiens [3] came out at 39.

As for `COC(=O)c1cccnc1O[C@@H]1CC[C@@H](C)N(C(=O)c2ccccc2-n2nccn2)C1`, the values for the inhibition constant (Ki) (at Orexin receptor type 2 [4]; in test [5]) were 2.5 nM and 66 nM, respectively. Moreover, in the test filed under Homo sapiens [1], the Ratio Ki amounted to 26. The IC50 at Orexin receptor type 2 [6] was 35 nM; in test [2], 309 nM. Moreover, the Ratio IC50 in the test filed under Homo sapiens [3] stood at 9.

`Cc1c(C#N)ccnc1O[C@@H]1CC[C@@H](C)N(C(=O)c2cccnc2-c2ccccc2)C1`: the Ratio Ki in the test listed under Homo sapiens [1] stood at 434. Also, in test [2], the IC50 is 4670 nM. Besides, in the test listed under Homo sapiens [3], the Ratio IC50 came out at 180.

On to `COC(=O)c1ccnc(O[C@@H]2CC[C@@H](C)N(C(=O)c3ccccc3-n3nccn3)C2)c1`, for which the Ratio Ki in the test filed under Homo sapiens [1] amounted to 80. In addition, the Ratio IC50 in the test listed under Homo sapiens [3] stood at 82.

Take `CC(=O)Nc1cc(C(=O)N2C[C@H](Oc3nccc(C#N)c3C)CC[C@H]2C)c(-c2ccccc2)cn1`: the values for the Ki (at Orexin receptor type 2 [4]; in test [5]) were 0.7 nM and 10 nM, respectively. For the same compound, the Ratio Ki in the test listed under Homo sapiens [1] came out at 14. Also, the IC50 amounted to 38 nM at Orexin receptor type 2 [6] and 71 nM in test [2]. In addition, the Ratio IC50 in the test listed under Homo sapiens [3] turned out to be 2.

For the compound `Cc1c(C#N)ccnc1O[C@@H]1CC[C@@H](C)N(C(=O)c2ccc(Br)nc2-n2nccn2)C1`, in the test filed under Homo sapiens [1], the Ratio Ki is 326. Besides, the IC50 in test [2] was > 10000 nM. Besides, in the test listed under Homo sapiens [3], the Ratio IC50 is > 345.

Regarding `COC(=O)c1cccnc1N[C@@H]1CC[C@@H](C)N(C(=O)c2ccccc2-n2nccn2)C1`, the Ki on Orexin receptor type 2 [4] was found to be 0.4 nM; in test [5] it was 12 nM. In addition, the Ratio Ki in the test listed under Homo sapiens [1] worked out at 30. In addition, the IC50 in test [2] is 69 nM. Further, in the test listed under Homo sapiens [3], the Ratio IC50 was 2.

With `Cc1c(C#N)ccnc1O[C@@H]1CC[C@@H](C)N(C(=O)c2ccccc2-n2nccn2)C1`, the Ratio Ki in the test listed under Homo sapiens [1] stood at 285. For the same compound, the IC50 in test [2] was found to be 996 nM. The Ratio IC50 in the test listed under Homo sapiens [3] was 125.

Consider `Cc1c(C#N)ccnc1O[C@@H]1CC[C@@H](C)N(C(=O)c2ccccc2C(F)(F)F)C1`, for which the Ratio Ki in the test listed under Homo sapiens [1] came to 373. In addition, the IC50 in test [2] stood at 4960 nM. In addition, the Ratio IC50 in the test filed under Homo sapiens [3] was found to be 236.

As for `COC(=O)c1cccnc1S[C@@H]1CC[C@@H](C)N(C(=O)c2ccccc2-n2nccn2)C1`, the figures for the Ki (at Orexin receptor type 2 [4]; in test [5]) were 0.8 nM and 6.3 nM, respectively. In the test filed under Homo sapiens [1], the Ratio Ki was determined as 8. Further, in the test listed under Homo sapiens [3], the Ratio IC50 turned out to be 2.

As for `C[C@@H]1CC[C@@H](Sc2cc(C#N)ccn2)CN1C(=O)c1ccccc1-n1nccn1`, the Ki at Orexin receptor type 2 [4] is 1.7 nM; in test [5], 324 nM. Further, the Ratio Ki in the test listed under Homo sapiens [1] worked out at 191. Moreover, the IC50 on Orexin receptor type 2 [6] was 13 nM. The Ratio IC50 in the test filed under Homo sapiens [3] was determined as 109.

Regarding `CC(=O)Nc1ccc(-c2ccccc2)c(C(=O)N2C[C@H](Oc3nccc(C#N)c3C)CC[C@H]2C)n1`, the Ki on Orexin receptor type 2 [4] is 0.6 nM; in test [5] it was 12 nM. In addition, in the test listed under Homo sapiens [1], the Ratio Ki is 20. In addition, the IC50 was found to be 38 nM on Orexin receptor type 2 [6] and 74 nM in test [2]. Moreover, in the test listed under Homo sapiens [3], the Ratio IC50 was determined as 2.
